Read-outs that look alike come from different tables or passages of the source.
Key:
type 1 diabetic rats = assay type: in vivo, NOD rats
In short: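 […]. […] Single dose: overnight fast, then tail-vein glucose by glucometer at 1, 2, 4 and 6 h. Multiple dose: daily injections, glucose at 2, 4 and 6 h post-injection. Triplicate measurements, means reported.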

[1] = Toxicokinetic / pharmacokinetic study of insulin injection in Beagle dogs; assay type: in vivo, Beagle dogs (Canis lupus familiaris); details: subcutaneous, across all doses (0.5, 1, 1.5 IU/kg vs Lantus 1.5 IU/kg), Fig. 5
animals = test: In vivo immunogenicity studies in animals; details: no details given
[2] = target: T1, insulin receptor isoform A (IR-A) (Homo sapiens, UniProt P06213); test: Insulin receptor binding assay; details: CHO cell lysates, [125I]-labeled insulin competition; Fig. 6C
T1 sequence (P06213 28-1370 isoform P06213-2 limits assumed): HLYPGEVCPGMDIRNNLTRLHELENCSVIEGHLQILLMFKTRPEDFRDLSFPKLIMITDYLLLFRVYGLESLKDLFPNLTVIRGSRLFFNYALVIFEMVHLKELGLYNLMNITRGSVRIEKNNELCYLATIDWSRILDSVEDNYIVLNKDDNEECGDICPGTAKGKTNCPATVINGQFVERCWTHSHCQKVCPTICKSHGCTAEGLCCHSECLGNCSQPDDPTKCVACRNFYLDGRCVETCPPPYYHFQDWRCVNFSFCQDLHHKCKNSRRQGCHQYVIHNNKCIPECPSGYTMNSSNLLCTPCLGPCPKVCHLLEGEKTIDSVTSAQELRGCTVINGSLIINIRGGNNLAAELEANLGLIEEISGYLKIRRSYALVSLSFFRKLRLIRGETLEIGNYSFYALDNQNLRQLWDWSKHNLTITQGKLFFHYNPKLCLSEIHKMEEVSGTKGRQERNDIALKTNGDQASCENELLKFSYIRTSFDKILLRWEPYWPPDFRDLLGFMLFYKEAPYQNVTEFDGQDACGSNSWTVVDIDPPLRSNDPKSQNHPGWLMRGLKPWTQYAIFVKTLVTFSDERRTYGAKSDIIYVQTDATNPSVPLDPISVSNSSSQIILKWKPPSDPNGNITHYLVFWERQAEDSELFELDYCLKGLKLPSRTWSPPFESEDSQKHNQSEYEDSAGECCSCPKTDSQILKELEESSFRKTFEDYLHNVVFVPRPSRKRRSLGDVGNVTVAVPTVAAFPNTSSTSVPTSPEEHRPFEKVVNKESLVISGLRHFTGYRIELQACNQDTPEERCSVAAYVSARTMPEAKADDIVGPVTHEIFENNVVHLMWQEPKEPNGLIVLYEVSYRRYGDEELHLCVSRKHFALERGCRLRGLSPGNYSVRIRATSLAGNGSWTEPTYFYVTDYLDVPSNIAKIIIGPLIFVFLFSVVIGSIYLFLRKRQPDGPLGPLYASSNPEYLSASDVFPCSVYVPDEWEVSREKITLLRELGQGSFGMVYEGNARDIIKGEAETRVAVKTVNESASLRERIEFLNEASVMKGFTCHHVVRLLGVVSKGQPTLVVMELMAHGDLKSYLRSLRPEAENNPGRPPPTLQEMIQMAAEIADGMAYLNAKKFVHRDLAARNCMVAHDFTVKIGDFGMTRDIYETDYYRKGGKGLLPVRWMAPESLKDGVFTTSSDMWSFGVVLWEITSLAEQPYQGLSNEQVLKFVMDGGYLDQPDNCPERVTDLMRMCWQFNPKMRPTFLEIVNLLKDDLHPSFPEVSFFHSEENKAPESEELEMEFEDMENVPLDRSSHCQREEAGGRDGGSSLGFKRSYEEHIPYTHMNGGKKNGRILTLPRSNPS
T1 sequence (P06213 763-1382 limits assumed): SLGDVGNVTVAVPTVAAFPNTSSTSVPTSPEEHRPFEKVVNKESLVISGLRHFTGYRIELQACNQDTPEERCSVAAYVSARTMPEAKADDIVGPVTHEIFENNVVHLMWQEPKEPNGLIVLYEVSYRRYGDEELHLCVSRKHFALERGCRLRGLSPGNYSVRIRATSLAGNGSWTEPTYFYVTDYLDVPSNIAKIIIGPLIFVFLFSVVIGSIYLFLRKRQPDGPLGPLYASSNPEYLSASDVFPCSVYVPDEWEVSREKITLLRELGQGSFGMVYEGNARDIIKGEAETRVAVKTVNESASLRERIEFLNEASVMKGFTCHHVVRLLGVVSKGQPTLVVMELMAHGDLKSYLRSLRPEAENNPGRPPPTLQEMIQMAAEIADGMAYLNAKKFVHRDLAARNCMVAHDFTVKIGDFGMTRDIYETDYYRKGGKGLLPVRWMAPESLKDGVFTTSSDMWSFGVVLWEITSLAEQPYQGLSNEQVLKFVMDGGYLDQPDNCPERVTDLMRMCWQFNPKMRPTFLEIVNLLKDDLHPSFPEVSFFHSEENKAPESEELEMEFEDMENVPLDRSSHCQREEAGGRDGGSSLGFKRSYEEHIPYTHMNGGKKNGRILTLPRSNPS
In short: (§1)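 CHO cells expressing insulin receptor isoforms A and B were grown in DMEM with 10% FBS and 1% penicillin-streptomycin, then serum-starved. Cell lysates were incubated with [125I]-insulin with or without excess unlabeled competitor. Bound and free tracer were separated by gel filtration and radioactivity was counted per fraction. IC50 values came from competitive binding curves.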

[3] = target: T2, insulin receptor isoform B (IR-B) (Homo sapiens, UniProt P06213); test: Insulin receptor phosphorylation assay; assay type: cell-based; details: CHO cells expressing insulin receptor; phospho-specific ELISA; Fig. 6B
T2 sequence (P06213 28-758 limits assumed): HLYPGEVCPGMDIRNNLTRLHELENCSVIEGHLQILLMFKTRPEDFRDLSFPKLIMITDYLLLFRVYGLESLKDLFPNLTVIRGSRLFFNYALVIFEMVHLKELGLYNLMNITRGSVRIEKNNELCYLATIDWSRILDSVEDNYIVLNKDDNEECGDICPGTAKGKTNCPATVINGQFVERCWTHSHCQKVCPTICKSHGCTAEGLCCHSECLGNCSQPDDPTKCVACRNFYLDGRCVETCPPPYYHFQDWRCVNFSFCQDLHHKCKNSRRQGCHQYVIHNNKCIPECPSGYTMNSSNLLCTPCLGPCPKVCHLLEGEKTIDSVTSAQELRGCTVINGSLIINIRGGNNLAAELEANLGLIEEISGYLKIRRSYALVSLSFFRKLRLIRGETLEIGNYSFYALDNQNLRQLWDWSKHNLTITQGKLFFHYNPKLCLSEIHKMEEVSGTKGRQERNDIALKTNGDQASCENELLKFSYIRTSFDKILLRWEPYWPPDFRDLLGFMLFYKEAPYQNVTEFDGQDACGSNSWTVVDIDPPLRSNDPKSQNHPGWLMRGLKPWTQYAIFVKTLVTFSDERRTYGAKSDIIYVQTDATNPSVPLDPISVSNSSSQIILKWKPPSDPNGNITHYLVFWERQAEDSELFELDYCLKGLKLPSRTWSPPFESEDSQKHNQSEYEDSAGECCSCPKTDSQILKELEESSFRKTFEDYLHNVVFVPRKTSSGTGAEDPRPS
T2 sequence (P06213 763-1382 limits assumed): as the sequence (P06213 763-1382 limits assumed) above
In short: (§2)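 CHO cells expressing IR isoforms A and B were cultured in DMEM with 10% FBS and 1% penicillin-streptomycin, then serum-starved. Cells were exposed to insulin at 0.1, 1 or 10 nM for 5, 15 or 30 min. Lysates were applied to anti-phosphotyrosine-coated wells and detected with an HRP-conjugated secondary antibody. Receptor phosphorylation was quantified from absorbance.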

[4] = target: T1, insulin receptor isoform A (IR-A); test: Insulin receptor phosphorylation assay; assay type: cell-based; details: CHO cells expressing insulin receptor; phospho-specific ELISA; Fig. 6A
In short: as §2

[5] = target: insulin-like growth factor 1 receptor (IGF-1R) (Homo sapiens, UniProt P08069); test: IGF-1R binding assay; details: H19-7/IGF-1R cell line, [125I]-labeled IGF competition; Fig. 6E
Sequence of insulin-like growth factor 1 receptor (IGF-1R) (P08069 31-736 limits assumed): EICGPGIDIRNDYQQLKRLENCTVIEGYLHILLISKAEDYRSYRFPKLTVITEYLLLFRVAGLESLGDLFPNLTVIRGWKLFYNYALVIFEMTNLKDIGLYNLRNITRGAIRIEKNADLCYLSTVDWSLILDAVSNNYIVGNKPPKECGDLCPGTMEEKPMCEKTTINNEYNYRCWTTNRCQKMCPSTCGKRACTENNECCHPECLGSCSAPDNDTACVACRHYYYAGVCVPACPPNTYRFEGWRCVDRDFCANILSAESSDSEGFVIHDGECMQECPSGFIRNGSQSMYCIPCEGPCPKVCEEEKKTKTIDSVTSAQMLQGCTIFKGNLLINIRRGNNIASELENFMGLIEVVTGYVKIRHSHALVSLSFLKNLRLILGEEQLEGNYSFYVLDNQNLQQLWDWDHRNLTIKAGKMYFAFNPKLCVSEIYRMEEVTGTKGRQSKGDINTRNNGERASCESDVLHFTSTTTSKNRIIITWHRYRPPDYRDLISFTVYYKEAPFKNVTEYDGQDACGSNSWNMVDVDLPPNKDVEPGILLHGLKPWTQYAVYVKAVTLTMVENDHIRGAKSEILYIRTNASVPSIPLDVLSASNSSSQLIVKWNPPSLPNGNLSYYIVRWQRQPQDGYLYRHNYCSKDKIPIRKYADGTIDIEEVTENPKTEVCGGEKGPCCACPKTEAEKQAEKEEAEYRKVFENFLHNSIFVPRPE
Sequence of insulin-like growth factor 1 receptor (IGF-1R) (P08069 741-1367 limits assumed): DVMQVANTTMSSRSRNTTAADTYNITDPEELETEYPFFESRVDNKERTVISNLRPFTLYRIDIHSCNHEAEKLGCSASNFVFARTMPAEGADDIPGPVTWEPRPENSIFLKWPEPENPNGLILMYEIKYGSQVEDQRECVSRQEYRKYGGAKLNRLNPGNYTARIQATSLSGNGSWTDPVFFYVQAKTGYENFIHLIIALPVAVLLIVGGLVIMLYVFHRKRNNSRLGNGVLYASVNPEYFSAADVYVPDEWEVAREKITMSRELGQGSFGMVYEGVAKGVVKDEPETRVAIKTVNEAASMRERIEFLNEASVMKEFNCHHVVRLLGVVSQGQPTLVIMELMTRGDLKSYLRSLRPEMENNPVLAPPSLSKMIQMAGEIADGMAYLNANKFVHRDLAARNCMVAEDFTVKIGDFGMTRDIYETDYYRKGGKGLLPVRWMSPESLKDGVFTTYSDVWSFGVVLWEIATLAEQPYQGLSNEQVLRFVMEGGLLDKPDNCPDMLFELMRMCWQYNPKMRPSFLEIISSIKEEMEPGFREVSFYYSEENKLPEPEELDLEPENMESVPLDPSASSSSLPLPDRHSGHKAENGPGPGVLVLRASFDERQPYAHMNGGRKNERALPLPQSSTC

[6] = target: T2, insulin receptor isoform B (IR-B); test: Insulin receptor binding assay; details: CHO cell lysates, [125I]-labeled insulin competition; Fig. 6D
In short: as §1

[7] = target: insulin lisargine (human); test: crystal structure
[8] = target: insulin lisargine (human); test: crystal structure; remark: listed apart in the source

| binding affinity to IR-A compared with Lantus [2] | IR-B phosphorylation levels compared with Lantus [3] | IR-A phosphorylation levels compared with Lantus [4] | binding affinity to IR-B compared with Lantus [6] | stoichiometry N [7] | stoichiometry N [8] | Substance | glucose-lowering effect compared with glargine (type 1 diabetic rats; 5 IU/kg (abstract)) | blood glucose levels compared with solvent control, multiple-dose (type 1 diabetic rats; daily administration, at 2, 4 and 6 h post-administration, Fig. 4B) | glucose-lowering effects compared with Aspart Insulin (type 1 diabetic rats; equivalent dose of 5 IU/kg, single-dose and multiple-dose studies) | time of most pronounced glucose-lowering effect, multiple-dose (type 1 diabetic rats; multiple-dose, 5 IU/kg group, Fig. 4B) [h] | time of peak glucose-lowering effect, multiple-dose (type 1 diabetic rats; multiple-dose, 10 IU/kg, Fig. 4B) [h] | blood glucose levels compared with solvent control, single-dose (type 1 diabetic rats; single dose (2.5, 5, 10 IU/kg), at 1, 2, 4 and 6 h post-administration, Fig. 4A) | time point of most pronounced glucose-lowering effect, single-dose (type 1 diabetic rats; single dose, Fig. 4A) [h] | plasma insulin concentrations compared with Lantus (insulin glargine) [1] | immunogenicity in animals (animals) | IGF-1R binding affinity / IC50 compared with Lantus (insulin glargine) [5] |
| --- | --- | --- | --- | --- | --- | --- | --- | --- | --- | --- | --- | --- | --- | --- | --- | --- |
| comparable binding affinities | no significant differences | no significant differences | comparable binding affinities | – | – | insulin lisargine | significantly outperformed glargine | significant reductions | comparable to the clinical drug Aspart Insulin | 4 | 6 | statistically significant reductions | 4 | no significant differences | favorable safety profile | no significant differences in binding affinity or IC50 values |
| – | – | – | – | 6 | 2 | insulin lisargine (ligand) | – | – | – | – | – | – | – | – | – | – |
